Results pooled from the literature.
DHFR: Dihydrofolate reductase (DHFR, Homo sapiens, UniProt P00374)
Tmem97: Sigma intracellular receptor 2 (Tmem97, Rattus norvegicus, UniProt Q5U3Y7)

| Structure (SMILES) | target | effect on | mode | technique | tested at | quantity | value |
| --- | --- | --- | --- | --- | --- | --- | --- |
| C=CC(=O)N1CCC(COCC(=O)N2CCN(c3nc(-c4cnc(N)nc4C(F)F)nc(N4CCOC[C@@H]4C)n3)CC2)CC1 | BMP-2-inducible protein kinase (BMP2K, Homo sapiens, UniProt Q9NSY1) | binding | – | competition with immobilised ligand | 1 µM | remaining binding | 90% |
| Cc1ccc(NC(=S)NN=Cc2ccc(N3CCCCC3)cc2)cc1 | DHFR | enzyme activity | inhibitor | – | 500 µM | inhibition | 84.4% |
| COc1cc(-c2cncc3c2CN(C)Cc2cc(N4CCNCC4)ccc2-3)cc(OC)c1OC | Serine/threonine-protein kinase MRCK gamma (CDC42BPG, Homo sapiens, UniProt Q6DT37) | enzyme activity | inhibitor | – | 1 µM | remaining activity | 102% |
| Cc1cc([C@@H](C)Nc2ccccc2C(=O)O)c2nc(N3CCC(F)(F)CC3)c(C#N)c(=O)n2c1 | Casein kinase I isoform delta (CSNK1D, Homo sapiens, UniProt P48730) | binding | – | competition with immobilised ligand | 10 µM | remaining binding | 100% |
| CNc1ncc2c(/C=C/C(=O)N3CCC(OC)CC3)nn(Cc3cccc(C(F)(F)F)c3)c2n1 | Mitogen-activated protein kinase kinase kinase 8 (MAP3K8, Homo sapiens, UniProt P41279) | enzyme activity | inhibitor | radiometric | 1 µM | remaining activity | 112% |
| C[C@H]1C(=O)/C(=C/c2ccccc2)[C@H]2C[C@@H]1N(Cc1ccccc1)C[C@@]2(C)O | Tmem97 | ligand displacement | – | radioligand | 1 µM | inhibition | 0% |
| COc1cccc(NC(=S)NN=Cc2ccc(N3CCCCC3)cc2)c1 | DHFR | enzyme activity | inhibitor | – | 500 µM | inhibition | 84.9% |
| CC(C)OC(=O)CNc1cccc(CN(Cc2ccc(-n3cccn3)cc2)S(=O)(=O)c2cccnc2)n1 | Rho-associated protein kinase 1 (ROCK1, Homo sapiens, UniProt Q13464) | enzyme activity | inhibitor | – | 10 µM | inhibition | ≥ 50% |
| S=C(NN=Cc1ccc(N2CCCCC2)cc1)Nc1cccc(Br)c1 | DHFR | enzyme activity | inhibitor | – | 500 µM | inhibition | 83.7% |
| C[C@H]1c2nc3ccccc3c(-c3ccccc3)c2[C@H]2C[C@@H]1N(Cc1ccccc1)C[C@]2(C)O | Tmem97 | ligand displacement | – | radioligand | 1 µM | inhibition | 0% |
| Cc1ccc(CNC(=S)NN=Cc2ccc(N3CCCCC3)cc2)cc1 | DHFR | enzyme activity | inhibitor | – | 500 µM | inhibition | 81.4% |
| COc1cc([C@@H]2c3cc4c(cc3[C@@H](O[C@@H]3O[C@@H]5CO[C@@H](C)O[C@H]5[C@H](O)[C@H]3O)[C@H]3COC(=O)[C@H]23)OCO4)cc(OC)c1O | DNA topoisomerase 2-alpha (TOP2A, Homo sapiens, UniProt P11388) | enzyme activity | inhibitor | – | 31.5 µM | inhibition | 0% |
